In publication PMC3975472 (Biomolecules & Therapeutics, 2014):
Where a name gives a salt, the structure may show the parent alone.

Legend:
[1] = test system: 9 cytochrome P450 (CYP) family members (CYP1A2, CYP2A6, CYP2B6, CYP2C8, CYP2C9, CYP2C19, CYP2D6, CYP2E1, and CYP3A4); experiment: Cocktail probe assay in pooled HLMs, all 9 CYP isoforms together; type: in vitro ADME, human; conditions: 0–50 μM, 37°C 60 min
Procedure, shortened: (§1)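 Pooled HLMs (0.1 mg) in 0.1 M potassium phosphate, pH 7.4, with cocktail probe substrates, NADPH-generating system and test compound (0.1–25 μM, six levels). Pre-incubation with NADPH for 0 or 15 min (reference inhibitor: 20 min), then 60 min at 37°C. Stopped with acidified acetonitrile plus terfenadine internal standard; metabolites by LC-MS/MS (MRM). IC50 from percent activity vs log[I]; duplicates.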

CYP2D6 = CYP2D6 (Homo sapiens, UniProt P10635); type: in vitro ADME; conditions: IC50, HLMs, pre-incubation 20 min with NADPH, mean of duplicates
Procedure, shortened: as §1

CYP2C19 = CYP2C19 (Homo sapiens, UniProt P33261); experiment: Cocktail probe assay in pooled HLMs: CYP2C19-catalyzed omeprazole 5-hydroxylase; type: in vitro ADME; conditions: pre-incubation 20 min with NADPH, mean of duplicates
Procedure, shortened: as §1

CYP2A6 = target: T1, CYP2A6 (Homo sapiens, UniProt P11509); experiment: Cocktail probe assay in pooled HLMs: CYP2A6-catalyzed coumarin 7-hydroxylase; type: in vitro ADME; conditions: pre-incubation 20 min with NADPH, mean of duplicates
T1 sequence (P11509 1-494): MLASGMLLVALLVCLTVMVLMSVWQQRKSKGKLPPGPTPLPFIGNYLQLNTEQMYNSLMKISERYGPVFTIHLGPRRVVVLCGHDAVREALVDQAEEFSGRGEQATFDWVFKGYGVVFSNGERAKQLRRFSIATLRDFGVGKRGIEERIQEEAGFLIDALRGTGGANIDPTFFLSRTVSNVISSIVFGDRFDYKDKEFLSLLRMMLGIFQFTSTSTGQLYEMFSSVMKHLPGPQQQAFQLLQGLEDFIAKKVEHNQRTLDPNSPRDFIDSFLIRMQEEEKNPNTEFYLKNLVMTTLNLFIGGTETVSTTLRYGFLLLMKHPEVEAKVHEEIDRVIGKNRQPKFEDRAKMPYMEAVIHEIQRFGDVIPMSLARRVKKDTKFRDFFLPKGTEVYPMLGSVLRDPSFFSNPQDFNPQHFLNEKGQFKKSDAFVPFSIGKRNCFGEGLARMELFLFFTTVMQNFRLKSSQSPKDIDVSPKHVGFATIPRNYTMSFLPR
Procedure, shortened: as §1

CYP2E1 = CYP2E1 (Homo sapiens, UniProt P05181); type: in vitro ADME; conditions: IC50, HLMs, pre-incubation 20 min with NADPH, mean of duplicates
Procedure, shortened: as §1

CYP2C9 = CYP2C9 (Homo sapiens, UniProt P11712); experiment: Cocktail probe assay in pooled HLMs: CYP2C9-catalyzed diclofenac 4′-hydroxylase; type: in vitro ADME; conditions: pre-incubation 20 min with NADPH, mean of duplicates
Procedure, shortened: as §1

CYP1A2 = target: T2, CYP1A2 (Homo sapiens, UniProt P05177); experiment: Cocktail probe assay in pooled HLMs: CYP1A2-catalyzed phenacetin O-deethylase; type: in vitro ADME; conditions: pre-incubation 20 min with NADPH, mean of duplicates
T2 sequence (P05177 1-516): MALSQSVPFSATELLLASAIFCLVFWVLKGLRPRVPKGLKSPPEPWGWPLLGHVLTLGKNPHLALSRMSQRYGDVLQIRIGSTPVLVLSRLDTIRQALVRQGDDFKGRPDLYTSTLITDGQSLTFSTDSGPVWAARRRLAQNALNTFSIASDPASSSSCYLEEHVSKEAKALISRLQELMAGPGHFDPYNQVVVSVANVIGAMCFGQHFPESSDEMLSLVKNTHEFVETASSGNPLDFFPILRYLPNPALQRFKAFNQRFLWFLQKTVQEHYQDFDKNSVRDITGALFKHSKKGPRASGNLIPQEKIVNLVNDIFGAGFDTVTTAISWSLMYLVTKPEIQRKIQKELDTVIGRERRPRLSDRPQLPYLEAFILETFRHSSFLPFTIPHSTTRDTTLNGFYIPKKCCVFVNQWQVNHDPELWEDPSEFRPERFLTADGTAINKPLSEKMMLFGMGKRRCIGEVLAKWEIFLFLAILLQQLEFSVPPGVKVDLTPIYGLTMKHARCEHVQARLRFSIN
Procedure, shortened: as §1

CYP2C8 = target: T3, CYP2C8 (Homo sapiens, UniProt P10632); experiment: Cocktail probe assay in pooled HLMs: CYP2C8-catalyzed amodiaquine N-deethylase; type: in vitro ADME; conditions: pre-incubation 20 min with NADPH, mean of duplicates
T3 sequence (P10632 1-490): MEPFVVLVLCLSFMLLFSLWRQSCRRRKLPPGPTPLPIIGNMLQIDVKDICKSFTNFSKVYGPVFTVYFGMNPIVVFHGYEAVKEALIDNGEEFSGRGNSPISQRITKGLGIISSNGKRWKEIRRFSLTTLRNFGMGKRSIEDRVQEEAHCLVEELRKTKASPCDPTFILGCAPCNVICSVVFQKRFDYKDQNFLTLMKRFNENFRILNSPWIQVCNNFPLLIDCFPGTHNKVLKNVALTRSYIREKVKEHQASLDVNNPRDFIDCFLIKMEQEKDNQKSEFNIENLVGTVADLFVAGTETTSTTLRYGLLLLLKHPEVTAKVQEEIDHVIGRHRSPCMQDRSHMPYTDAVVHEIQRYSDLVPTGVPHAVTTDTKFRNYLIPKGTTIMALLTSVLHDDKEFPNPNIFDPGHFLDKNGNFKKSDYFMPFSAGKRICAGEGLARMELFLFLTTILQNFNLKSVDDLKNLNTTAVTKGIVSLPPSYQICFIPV
Procedure, shortened: as §1

CYP2B6 = target: T4, CYP2B6 (Homo sapiens, UniProt P20813); experiment: Cocktail probe assay in pooled HLMs: CYP2B6-catalyzed bupropion hydroxylase; type: in vitro ADME; conditions: pre-incubation 20 min with NADPH, mean of duplicates
T4 sequence (P20813 1-491): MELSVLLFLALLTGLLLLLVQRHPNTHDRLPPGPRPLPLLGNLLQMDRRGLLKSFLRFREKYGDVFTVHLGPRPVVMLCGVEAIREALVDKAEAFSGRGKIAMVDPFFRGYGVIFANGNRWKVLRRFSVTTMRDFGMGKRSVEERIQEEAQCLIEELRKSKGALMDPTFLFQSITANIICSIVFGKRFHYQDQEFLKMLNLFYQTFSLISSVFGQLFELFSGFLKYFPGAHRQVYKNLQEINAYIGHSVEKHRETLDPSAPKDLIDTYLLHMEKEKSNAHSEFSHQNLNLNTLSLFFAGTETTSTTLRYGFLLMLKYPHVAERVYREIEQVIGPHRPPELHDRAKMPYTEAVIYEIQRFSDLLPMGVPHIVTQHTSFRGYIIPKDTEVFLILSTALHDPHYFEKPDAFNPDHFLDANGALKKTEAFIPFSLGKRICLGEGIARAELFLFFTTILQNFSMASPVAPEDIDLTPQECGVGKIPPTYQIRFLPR
Procedure, shortened: as §1

CYP2D6, sequence (P10635 whole entry): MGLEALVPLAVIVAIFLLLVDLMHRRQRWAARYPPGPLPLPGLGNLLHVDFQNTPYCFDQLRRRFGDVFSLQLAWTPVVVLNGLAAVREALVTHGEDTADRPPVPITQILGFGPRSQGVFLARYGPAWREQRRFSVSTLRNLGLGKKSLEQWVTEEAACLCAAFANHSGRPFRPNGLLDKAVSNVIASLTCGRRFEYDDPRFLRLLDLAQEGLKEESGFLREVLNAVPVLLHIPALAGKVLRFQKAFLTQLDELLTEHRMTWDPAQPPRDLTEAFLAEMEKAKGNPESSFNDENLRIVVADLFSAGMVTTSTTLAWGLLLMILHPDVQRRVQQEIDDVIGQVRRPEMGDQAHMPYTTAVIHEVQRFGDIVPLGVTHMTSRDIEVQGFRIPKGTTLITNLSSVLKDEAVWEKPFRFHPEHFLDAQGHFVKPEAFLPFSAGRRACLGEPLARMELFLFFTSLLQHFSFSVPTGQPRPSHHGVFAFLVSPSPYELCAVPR
CYP2C9, sequence (P11712 whole entry): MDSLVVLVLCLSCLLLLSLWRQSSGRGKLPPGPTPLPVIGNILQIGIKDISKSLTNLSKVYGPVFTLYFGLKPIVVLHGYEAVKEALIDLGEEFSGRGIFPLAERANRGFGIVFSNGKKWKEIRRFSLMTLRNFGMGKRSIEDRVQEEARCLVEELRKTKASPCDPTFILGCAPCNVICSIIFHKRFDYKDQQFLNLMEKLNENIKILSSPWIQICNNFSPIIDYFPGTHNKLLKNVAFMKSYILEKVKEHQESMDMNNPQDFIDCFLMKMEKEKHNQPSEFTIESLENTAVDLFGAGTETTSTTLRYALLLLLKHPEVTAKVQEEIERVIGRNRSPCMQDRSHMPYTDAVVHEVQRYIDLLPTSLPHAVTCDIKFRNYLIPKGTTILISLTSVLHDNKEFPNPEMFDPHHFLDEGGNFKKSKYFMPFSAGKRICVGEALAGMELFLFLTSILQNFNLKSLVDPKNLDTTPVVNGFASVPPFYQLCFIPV
CYP2C19, sequence (P33261 whole entry): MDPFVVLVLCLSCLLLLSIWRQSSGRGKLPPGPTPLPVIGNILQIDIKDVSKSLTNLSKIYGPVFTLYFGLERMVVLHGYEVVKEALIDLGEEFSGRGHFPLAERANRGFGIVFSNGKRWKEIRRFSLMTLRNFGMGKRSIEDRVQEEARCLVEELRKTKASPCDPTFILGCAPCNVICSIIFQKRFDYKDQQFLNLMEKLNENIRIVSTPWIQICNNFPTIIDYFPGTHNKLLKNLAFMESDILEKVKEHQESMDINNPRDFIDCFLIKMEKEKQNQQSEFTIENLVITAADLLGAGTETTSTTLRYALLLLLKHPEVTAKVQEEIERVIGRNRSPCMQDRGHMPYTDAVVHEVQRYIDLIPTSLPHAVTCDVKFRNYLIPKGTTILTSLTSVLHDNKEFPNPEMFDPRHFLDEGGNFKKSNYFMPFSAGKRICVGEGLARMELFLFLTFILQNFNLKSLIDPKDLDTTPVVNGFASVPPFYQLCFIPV
CYP2E1, sequence (P05181 whole entry): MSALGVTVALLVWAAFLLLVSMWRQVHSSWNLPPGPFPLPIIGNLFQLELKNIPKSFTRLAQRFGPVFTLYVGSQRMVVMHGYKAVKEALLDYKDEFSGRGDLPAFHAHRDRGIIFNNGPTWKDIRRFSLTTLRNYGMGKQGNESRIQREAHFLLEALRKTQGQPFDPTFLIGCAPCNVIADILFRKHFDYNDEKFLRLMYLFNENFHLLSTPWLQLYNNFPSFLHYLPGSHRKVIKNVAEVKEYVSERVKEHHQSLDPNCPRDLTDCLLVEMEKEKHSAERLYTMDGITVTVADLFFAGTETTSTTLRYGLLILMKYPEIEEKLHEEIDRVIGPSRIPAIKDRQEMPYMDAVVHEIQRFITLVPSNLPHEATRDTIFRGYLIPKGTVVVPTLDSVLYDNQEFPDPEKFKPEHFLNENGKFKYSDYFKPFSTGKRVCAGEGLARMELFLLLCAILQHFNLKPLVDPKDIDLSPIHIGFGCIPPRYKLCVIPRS

## CC(=O)Oc1c2oc3cc(O)c(O)cc3c2c(OC(C)=O)c2oc3cc(O)c(O)cc3c12 [Polyozellin, polyozellin]
[1]
  inhibitory effects on the activities of all 9 CYPs: weak inhibitory effects

## CCCC(C(=O)OCCN(CC)CC)(c1ccccc1)c1ccccc1 [SKF-525A, 2-diethylaminoethyl-2,2-diphenylvalerate-HCl]
CYP2D6
  IC50: 3.5 µM
CYP2C19
  IC50: 2.1 µM
CYP2A6
  IC50: > 50 µM
CYP2E1
  IC50: > 50 µM
CYP2C9
  IC50: 33.4 µM
CYP1A2
  IC50: > 50 µM
CYP2C8
  IC50: 26.5 µM
CYP2B6
  IC50: 0.9 µM
